INS promoter act = activators of insulin promoter-driven GFP, primary screen, imaging, TRM-6 cells, eGFP reporter, cell count; plate-scaled: unstimulated 0, stimulated control 100; activation, % at 2 µM; 0.81% of 130,000 active; AID 1296, 2008;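 active = activation at 2 µM above a set limit, confirmed on inspection of the cell images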;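 note: share of cells whose green reporter signal exceeds an intensity cutoff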
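material = TRM-6 human fetal islet cells, insulin promoter–eGFP reporter | input = 1,000 TRM-6 cells seeded per well | benchmarks = stimulated versus unstimulated wells as plate controls | measured by = automated fluorescence imaging of paraformaldehyde-fixed, Hoechst-counterstained cells, green channel | schedule = compound exposure 48 h, 37 °C | reagent = tamoxifen at 0.75 µM added at seeding for reporter induction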
The depositor's hits bear a star. This is one part of a sample in which hits are shown more often than they occur.

SMILES	INS promoter act
CCOC(=O)C(C(=O)N1CCOCC1)C1CCCCC1 (stereo unspecified)	286
CCN(CC)c1ccc2c(C)c(-c3ccc(N)cc3)c(=O)oc2c1	-2
CCCn1c(SCC(=O)Nc2ccc(Cl)cc2)n[nH]c1=O	-8
O=C(CCCN1C(=O)c2ccccc2C1=O)Nc1cccnc1	-10
CCCCNC(=O)CSc1nnc(NC(C)=O)s1	-4
CC(C)C(c1nnnn1Cc1ccc(F)cc1)N1CCN(Cc2ccc3c(c2)OCO3)CC1 (stereo unspecified)	121*
O=C(NCc1cccc(F)c1)c1noc2c1CCCC2	257*
Cc1cc(NCCO)nc(-n2nc(C)cc2C)n1	-79
O=C(OCC(=O)N1CCc2ccccc21)c1cccc(S(=O)(=O)N2CCCc3ccccc32)c1	8
O=C(COc1cccc(Cl)c1)Nc1ccc(N2CCOCC2)cc1	0
O=C(NCCc1ccccc1Cl)C1CCN(S(=O)(=O)c2cccs2)CC1	7
CN1/C(=C\C(=O)COC(=O)c2ccc(O)c(O)c2)C(C)(C)c2ccccc21	7
COC(=O)C(C(=O)N1CCN(C)CC1)C1CCCCCC1 (stereo unspecified)	431*
OC(CN1CCN(c2ccccc2)CC1)Cn1c2ccccc2c2ccccc21 (stereo unspecified)	-8
O=S(=O)(NC1CCCC1)c1cccc(S(=O)(=O)N2CCC(n3nnc4ccccc43)CC2)c1	157*
CCn1c(SCC(=O)N2CCCC(C)C2)nnc1-c1ccc(S(=O)(=O)N2CCN(C)CC2)cc1 (stereo unspecified)	81*
Cc1[nH]c2ccccc2c1CCN(Cc1cccnc1)C(=S)Nc1ccc(F)cc1	0
O=C(Oc1c(CN2CCOCC2)cc(Cl)c2cccnc12)c1ccccc1	9
Cc1ccc(S(=O)(=O)CCC(=O)N2CCc3ccccc32)cc1	4
O=C(NCc1ccccn1)c1ccc(Cl)cc1Cl	272
CCSc1nc(-c2ccc(OC)cc2)n(-c2nc3ccccc3s2)n1	189
C=CCn1c(SCc2ccccc2)nnc1-c1cccnc1	0
COc1ccc(CCNC(=O)C2CCN(S(=O)(=O)c3c(C)noc3C)CC2)cc1OC	-66
O=C(Nc1ccccc1)c1ccncc1	-6
Cn1c(=O)c2c(nc(CN3CCN(Cc4ccccc4)CC3)n2Cc2ccccc2)n(C)c1=O	-80
SMILES	INS promoter act
CCc1nnc2sc(-c3ccc(NC(=O)c4ccc5c(c4)OCCO5)cc3)nn12	-91
CCCCc1nnc(SCCSc2nnc(CCCC)n2N)n1N	283
CC(=O)N1CCN(C(=S)c2ccc(N(C)C)cc2)CC1	7
COCCn1nnnc1C(c1ccc(OC)c(OC)c1)N1CCN(c2nc3ccccc3s2)CC1 (stereo unspecified)	-8
CCn1c(=O)c2ccccc2n2c(SCC(=O)NCc3cccs3)nnc12	136*
O=C(Nc1ccc(Oc2ccc(C(F)(F)F)cn2)c(Cl)c1)C1CC1	8
O=S(=O)(c1cccc(S(=O)(=O)N2CCC(N3CCCCC3)CC2)c1)N1CCOCC1	631*
CN(C)c1ccc(C2CC(c3ccccc3)=Nc3nc(-c4ccccc4)cn32)cc1 (stereo unspecified)	-3
CCN(CC)C(=O)CCCC(=O)N(CC)CC	-3
Cc1onc(-c2ccccc2)c1C(=O)N1CCCN(C(=O)c2c(-c3ccccc3)noc2C)CC1	-3
Cc1cc(C)n(-c2cc(=O)n(C)c(=O)n2C)n1	-3
O=C(O)C1CC(=O)N(c2ccc(OCc3c(F)cccc3Cl)cc2)C1 (stereo unspecified)	0
CCCCN(C(=O)NC(=O)Nc1c(C)cc(C)cc1C)S(C)(=O)=O	164*
COCCNC(=O)COc1ccc(Br)cc1Cl	-7
Cc1[nH]c2ccc(F)cc2c1CCN(Cc1ccco1)C(=S)NC(C)(C)C	347*
O=[N+]([O-])c1cc(CN2CCN(c3ccccc3)CC2)c(O)c2ncccc12	330*
O=C1C2C3C=CC(CC3)C2C(=O)N1c1ccc2c(c1)OCO2 (stereo unspecified)	107
Cn1c(N)c(C(=O)COC(=O)C2(c3ccc(Cl)cc3)CCCC2)c(=O)n(C)c1=O	3
O=C(CSc1nnc(CNc2ccc(Cl)cc2)o1)Nc1nc2c(s1)CCCC2	-4
O=C(Nc1cc(C(F)(F)F)ccc1-n1cncn1)c1ccc(-c2ccccc2)cc1	78*
Cc1ccc(C(=O)N(c2ccccc2)C2CC(C)N(C(=O)c3ccco3)c3ccccc32)cc1 (stereo unspecified)	3
COc1ccc(CCNC(=O)C2CCCN(c3nn4c(=O)cc(C)nc4s3)C2)cc1OC (stereo unspecified)	3
O=C(Nc1ccc(Cl)cc1C(=O)N1CCOCC1)c1cccc([N+](=O)[O-])c1	7
CCOc1cccc(C(=O)NC2CCCCC2)c1	147
CC1(C)CC(=O)C(C=N)=C(O)C1	4
SMILES	INS promoter act
CCCCOC(=O)c1ccc(N/C(=N\S(=O)(=O)c2ccccc2)c2ccccc2)cc1	-6
COc1ccc(-n2c(SCC3OCCO3)nc3c(sc(=S)n3-c3ccccc3)c2=O)cc1OC	6
COCCNC(=O)Cn1c(=O)n(CCCCCC(=O)Nc2ccccc2)c(=O)c2sccc21	-3
COc1ccccc1-c1c(C)oc2cc(OCC(=O)OCc3ccccc3)ccc2c1=O	0
CCN(CC)S(=O)(=O)c1ccc(/C=C/C(=O)OCC(=O)Nc2ccc(S(N)(=O)=O)cc2)cc1	0
CCOC(=O)COc1ccc2c3c(c(=O)oc2c1C)CCC3	519*
O=S(=O)(c1ccc2nc(SCc3cccc(Cl)c3)[nH]c2c1)N1CCOCC1	-2
Cc1ccc(S(=O)(=O)N2CCN(C(=O)c3cc(=O)c4ccccc4o3)CC2)cc1	0
O=C(/C=C/c1cccc(Cl)c1)Nn1c(-c2cccs2)nc2ccccc2c1=O	-9
Cc1c(C#N)c2ccccc2n1CC(=O)NCC1CCCO1 (stereo unspecified)	7
CCCCn1c(=O)c(CCC(=O)OCC(=O)NC(=O)NCCC(C)C)nc2ccccc21	0
CCn1c(Cc2ccccc2)nnc1SCC(=O)Nc1nnc(-c2ccccc2)s1	214
CC(NC(=O)Cn1cc(C(F)(F)F)ccc1=O)c1ccc(F)cc1 (stereo unspecified)	0
CC(C)Nc1ncnc2ccc(Br)cc12	-75
COc1ccc(CCNC(=O)C2CCCN(S(C)(=O)=O)C2)cc1OC (stereo unspecified)	-4
CC1CCN(C(=O)c2ccc(S(=O)(=O)Cc3ccccc3F)c([N+](=O)[O-])c2)CC1	5
COC(=O)Nc1ccccc1C(=O)N1CCC(O)(c2ccc(Cl)cc2)CC1	0
O=C(CSc1nnc(-c2ccc(O)cc2)n1Cc1ccco1)c1ccccc1	77*
N#CC(C#N)=C1C=C2C=C(N3CCCCC3)CCC2CC1 (stereo unspecified)	212*
CO[C@@H]1O[C@@H]2COC(c3ccccc3)O[C@@H]2[C@@H](OC)[C@@H]1O (stereo partly specified)	0
CC(C)OCC(O)CS(=O)Cc1ccccc1 (stereo unspecified)	0
